Published values of several laboratories.
Compare with care: the assays were run in different laboratories.

O=C(O)c1cccnc1Nc1cccc(C(F)(F)F)c1  GI50 (U-87 MG; cell growth or viability, SRB; 48 h): > 30 µM
COc1ccc(C(=O)CSc2nc(C)cc(C)c2C#N)cc1  EC50 (Leishmania infantum; parasite growth; mouse Macrophage; intracellular, amastigote): 25.2 µM
CC(=NNC(=O)COc1ccc2c(C)c(Cc3ccccc3)c(=O)oc2c1C)c1ccc(Br)cc1  viability (HCT-116; cell growth or viability, MTT; 6.3 µg/mL): 49.9%
C=CC(=O)c1cccnc1Nc1cc(C(F)(F)F)ccc1OCc1ccccc1  GI50 (U-87 MG; cell growth or viability, SRB; 48 h): 9.65 µM
Cc1[nH]c(C(=O)Nc2ccc(C(=O)NCC(=O)O)cc2N2CC[C@@H](N)C2)c(Cl)c1Cl.Cl  MIC (Klebsiella aerogenes; microbial growth, broth dilution; ATCC13408): > 32 µg/mL
C=CC(=O)c1cccnc1Nc1cccc(C(F)(F)F)c1  GI50 (U-87 MG; cell growth or viability, SRB; 48 h): 7.51 µM
Cl.N[C@H]1CCN(c2cc(C(=O)NCC(=O)O)ccc2NC(=O)c2cc(Br)c(Br)[nH]2)C1  MIC (Klebsiella aerogenes; microbial growth, broth dilution; ATCC13408): > 32 µg/mL
C=CC(=O)NC1CCN(c2ncc3ncnc(Nc4ccc(Oc5ccc6c(c5)ncn6C)c(C)c4)c3n2)CC1  EC50 (EKVX; cell growth or viability): 0.0025 µM
CNc1ccnc(SCC(=O)c2ccccc2)c1C#N  EC50 (Leishmania infantum; parasite growth; mouse Macrophage; intracellular, amastigote): > 64 µM
Cl.O=C(O)CNC(=O)c1ccc(NC(=O)c2cc(Br)c(Br)[nH]2)c(N2CCNCC2)c1  MIC (Klebsiella aerogenes; microbial growth, broth dilution; ATCC13408): > 32 µg/mL
Cc1cc(C)c(C#N)c(SCC(=O)c2ccccc2C)n1  EC50 (Leishmania infantum; parasite growth; mouse Macrophage; intracellular, amastigote): 7.38 µM
Cc1[nH]c(C(=O)Nc2ccc(C(=O)NCC(=O)O)cc2N2CC[C@H](NC(=O)OC(C)(C)C)C2)c(Cl)c1Cl  MIC (Klebsiella aerogenes; microbial growth, broth dilution; ATCC13408): > 32 µg/mL
